Data: ChEMBL document CHEMBL4513216, “Probing the Open Global Health Chemical Diversity Library for Multistage-Active Starting Points for Next-Generation Antimalarials” (ACS Infect Dis, 2020)

Experiment: Toxicity liver stage against HepG2, at 10uM
Assay type: cell-based
Set-up: test concentration 10 uM, cell line HepG2-A16-CD81EGFP
Conditions: human, HepG2-A16-CD81EGFP cells; read-out: INHIBITION
Procedure, shortened: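 Uninfected HepG2-A16-CD81EGFP cells, 3 × 10^3 per well, 1536-well, plated on prespotted compound at 10 μM final, parasite-free screening media added to match infected plates; puromycin 10 μM positive, DMSO 0.5% negative; run in parallel with 48 h PbLuc assay at 37 °C, 5% CO2; viability by CellTiter-Glo luminescence, normalized to controls.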

Structure (SMILES)	cytotoxicity at 10 µM [%]
CN(C)[C@@H]1CO[C@H](CNC(=O)CC(C)(C)C)[C@H]1O	-10.8
COc1cc(C2CC(=O)Nc3c2cnn3C)ccc1O (stereo not drawn)	45.5
O=C1CC(NS(=O)(=O)c2cccc(F)c2)CN1 (stereo not drawn)	-5.89
CN(C)c1cccc(C(=O)N2CCCSCC2CN2CCCC2)c1 (stereo not drawn)	7.03
CCC(CNC(=O)C1CCC1)(OC)c1ccccc1 (stereo not drawn)	1.95
CCNC(=O)NCC(CC)(OC)c1ccccc1 (stereo not drawn)	2.05
COc1ccc(C[C@H]2CN(C(=O)C3CC3)CC[C@H]2OC)cc1	2.67
O=C1CC2(CCCCN2C(=O)c2cccs2)CN1CC1CC1 (stereo not drawn)	2.67
CN(C)CCN1CCc2ncc(CN(C)Cc3ccco3)n2CC1	-6.26
CCc1ccccc1NC(=O)N1CCn2cnc(COC)c2C1	-11.8
COc1cc2cc(C(=O)NCCC(=O)O)n(C)c2c(OC)c1OC	4.76
CC(C)c1noc(C2CCN(C(=O)C3CCCO3)CC2)n1 (stereo not drawn)	8.35
COc1ccc(OC)c(C(C)NS(=O)(=O)c2cnn(C)c2)c1 (stereo not drawn)	-3.35
Cc1ccc2c(c1)c(C)cc(=O)n2CCC#N	5.81
Cc1nc(C(=O)N2CCc3[nH]nc(Nc4ccccc4)c3C2)co1	6.11
CCC(=O)N1CCCCC1c1nc(O)c2c(n1)CN(S(C)(=O)=O)CC2 (stereo not drawn)	5
O=C(c1cncs1)N1CCOCC(Cc2ccncn2)C1 (stereo not drawn)	1.13
CC1(Cc2ccc(F)cc2)Cc2cc(C(=O)NCCO)ccc2O1 (stereo not drawn)	-2.89
CCc1noc(CCC(=O)N2CCC(c3ccn[nH]3)C2)n1 (stereo not drawn)	6.03
Cc1ccc2c(c1)c(C)cc(=O)n2CC(=O)O	3.1
C[C@@]1(O)CCN(C2CCOCC2)C[C@H]1n1ccc(=O)[nH]c1=O	4
CC(C)c1ncc(CN2CCC(c3n[nH]cc3C(=O)N(C)C)C2)cn1 (stereo not drawn)	2.27
CC(=O)N1CCOC(c2cncc(CCC(N)=O)n2)C1 (stereo not drawn)	-2.74

Structure (SMILES)	cytotoxicity at 10 µM [%]
c1ccc(CN2CCN(Cc3cnc(C4CCCCO4)nc3)CC2)cc1 (stereo not drawn)	-1.71
Cc1nc(C)c(C(=O)N2CCCC(c3cnccn3)C2)s1 (stereo not drawn)	-20.6
CS(=O)(=O)c1cn[nH]c1C1CCCCN1C(=O)c1cncs1 (stereo not drawn)	-19.1
CCS(=O)(=O)N1CCN(C(C)(C)CO)CC1	-2.48
N#Cc1ccc(F)c(CNc2ccc(F)cc2OCCO)c1	-1.98
Cc1ccc(CNC(=O)c2ccc(CNS(C)(=O)=O)o2)cc1F	15.2
CC(C)(C)CNC(=O)c1ccc(C(=O)O)cn1	-4.01
Cn1cc(CNc2nc3cc(Cl)ccc3n2C)cn1	16.8
COc1ccc(CCNc2cc(-c3nc(C)no3)ccn2)cc1OC	3.39
O=C(C1CCCOC1)N1CCN(CC(F)(F)F)c2ccccc21 (stereo not drawn)	8.09
CC(C)CN(c1cn[nH]c1)S(=O)(=O)c1cccc(C#N)c1	8.75
CCCN(CC1COc2ccccc2O1)C(=O)c1ncoc1CC (stereo not drawn)	-42.2
COc1ccc(OC)c(CNCc2c(C)nc3sc(C)cn23)c1	7.06
COC(=O)C(C)CN(Cc1ccccc1)C(=O)CN1CCCNC1=O (stereo not drawn)	0.124
CNC(=O)NC(=O)CNc1cc(C(=O)OC)cc(C(F)(F)F)c1	-0.0264
CCOc1cc(Cl)ccc1CNC(=O)N1CCCC(CO)C1 (stereo not drawn)	9.54
COc1ccc(Cl)cc1NC(=O)CCNc1ccc(C#N)cn1	2.59
Cc1cnn(CC2CCCCN2C(=O)CCCc2nc(C)no2)c1 (stereo not drawn)	1.46
COCCN(CCC#N)S(=O)(=O)c1ccc(F)cc1F	-3.54
CCNC(=O)NC(=O)CN1CCCC1c1nc(C2CCCCC2)co1 (stereo not drawn)	8.08
COc1ccccc1C1(CNc2cc(C(=O)N(C)C)ccn2)CC1	-1.6
CCOCc1ccccc1NC(=O)NCC(C)(O)c1ccsc1 (stereo not drawn)	-1.09
O=C1NCCCCC1NS(=O)(=O)N1CCCCC1 (stereo not drawn)	1.48

Structure (SMILES)	cytotoxicity at 10 µM [%]
O=C(Nc1cc(C2CCOCC2)[nH]n1)c1cc[nH]n1	-3.43
O=C(Cn1cncn1)NCC1(O)CCCc2ccccc21 (stereo not drawn)	-54.8
CCc1noc(CC)c1CC(=O)N1CCC(C(=O)NC(C)C)CC1	-10.9
O=C1N(CC2CC2)C(c2c[nH]nc2-c2cccnc2)NC12CCCC2 (stereo not drawn)	-2.16
Cc1cccc(CN2CCN(C(=O)c3cccnc3O)CC2)c1	1.73
CSCC(C)(O)CNc1ccccn1 (stereo not drawn)	8.26
CN(CCc1nc2ccccc2c(=O)[nH]1)CCC(F)(F)F	-2.27
CCN(CC1CN(Cc2ncc[nH]2)CCO1)c1cccnn1 (stereo not drawn)	1.31
O=C1CN(Cc2nnc(-c3ccc(Br)o3)o2)CCN1	13.5
CC(C#N)CSc1ccccc1NCC(=O)Nc1ccc(F)cc1 (stereo not drawn)	8.19
CC(C)(C)c1n[nH]c(C2CN(C(=O)c3csnn3)CCO2)n1 (stereo not drawn)	-2.44
Cc1ccc(CCNC(=O)N2CCCC(Cc3nccn3C)C2)cn1 (stereo not drawn)	-9.26
Cc1noc(C)c1CN1CCn2c(COC(C)C)nnc2C1	-113
Cc1oncc1C(=O)N1CC[C@H]2C[C@H](c3ccncn3)O[C@@H]2C1	-67.4
C[C@@H]1CN(C(=O)c2nc3sccn3c2-c2ncc[nH]2)C[C@H](C)O1	3.85
O=C1CCC(CCC(=O)N2CCC2c2cccs2)=NN1 (stereo not drawn)	6.13
CCC(C)N(Cc1sccc1C)C(=O)c1ccc2cccnc2n1 (stereo not drawn)	2.05
CCc1cc(NCCN2CCNC2=O)n2nc(C)c(C)c2n1	-5.81
COc1cccc(OCC2CCCN(C(=O)CCc3cc(O)no3)C2)c1 (stereo not drawn)	0.611
O=C(c1ccc2c(c1)CCC2)N1CCN(c2ccc(Cl)cn2)CC1	-2.27
CC1=C(C(=O)N2CCOC(Cc3cccc(C(F)(F)F)c3)C2)OCCO1 (stereo not drawn)	5.31
Cc1cccc(=O)n1CCCNc1nc(N(C)C)nc2c1CCNC2	-0.545
Cc1nn(C)c2nc(-c3ccccn3)nc(NCCC3CCCN3C)c12 (stereo not drawn)	1.91

Structure (SMILES)	cytotoxicity at 10 µM [%]
CN(C)CC(=O)NC1CC(=O)N(CCc2ccccc2)C1 (stereo not drawn)	-1.73
CNc1ncc(CN(C)C(=O)CCc2cc3n(n2)CCCNC3)cn1	-13.5
CC(C)[C@H]1CN(c2ccncc2)C[C@@H]1NC(=O)C1(C#N)CCOCC1	-9.21
CCc1ccc2nc(C)cc(C(=O)NCc3csc(N(C)C)n3)c2c1	2.64
O=C(NCCSc1ccccc1)[C@H]1CNC[C@H](C(=O)N2CCOCC2)C1	-1.97
Cc1noc(C)c1CCCNC(=O)Nc1ccc2c(c1)CC(=O)N2	-16
Cc1ccc2c(c1)c(CNC(C)Cn1nc(C)cc1C)nn2C (stereo not drawn)	-10.5
COc1ccc(Cc2ncc3c(n2)CN(C(=O)C(C)(C)OC)C3)cc1	-1.24
CS(=O)(=O)CC(=O)N(CCN1CCOCC1)Cc1ccco1	3.11
O=C(NCC1=CCCCC1)C(c1cccnc1)N1CCOCC1 (stereo not drawn)	-8.4
CCc1nc(N2CCCC(CCCOC)(C(=O)O)C2)ncc1C (stereo not drawn)	3.43
CC(C)n1ccnc1CN1CCCN(C(=O)c2cnn(C)c2)CC1	-22.4
Cc1cc(C(=O)N2CCCC(n3cncn3)C2)no1 (stereo not drawn)	-9.98
O=C(NCc1ccncc1)Nc1cc(C(F)(F)F)c[nH]c1=O	-9.86
COc1c(CNCc2ccc(N(C)C)nc2)c(C)nn1C	-12.3
NC(=O)C1CCN(C(=O)NCc2cccnc2OC2CCCC2)C1 (stereo not drawn)	-7.12
NC(=O)COc1cccc(CN2CCc3cncnc3C2)c1	-12.9
Cn1ccnc1CN1CCCN(Cc2noc(C3CC3)n2)CC1	-3.33
CCOc1ccnc(N2CCN(C(=O)c3c(CC)noc3C)CC2)n1	-5.43
CNC(=O)CCNC(=O)c1cc(C)n(-c2cccc(OC)c2)c1C	-10.2
CN(Cc1noc(C2CC2)n1)C1CCN(CCc2cnn(C)c2)C1 (stereo not drawn)	-0.222
O=C(Cc1csc(-c2ccco2)n1)N1CCCC1Cn1cccn1 (stereo not drawn)	-11.2
CCN(Cc1nc2c(cnn2C)c(=O)[nH]1)c1cccc(C)c1	-7.09

Structure (SMILES)	cytotoxicity at 10 µM [%]
COc1ccc(COCC(O)CNC(=O)Cc2ccc(C)cc2)cc1 (stereo not drawn)	-5.62
CCN1CCC(NC(=O)CN2CCCC2Cn2cc(C)cn2)CC1 (stereo not drawn)	-8.84
CCn1c(C(=O)N2CCN(C(=O)NC(C)C)CC2)cc2ccccc21	-1.94
CCc1ccccc1-n1cc(O)c(C(=O)N2CCCCC2)n1	0.495
Cc1ccc(-c2nc(CNCCn3cccn3)cs2)o1	-5.9
N#CC1(C(=O)N2CCN(Cc3ccon3)CC2)CCC1	-5.97
COc1ccc(C2=CCN(C(=O)CN(C)CC(N)=O)CC2)cc1	-9.19
Cc1ccc(CNC(=O)CCSCc2csc(C)n2)cn1	-10
Cc1ccc(N2CCCN(C(=O)c3c(C)oc(C)c3C)CC2)nn1	5.46
Cc1ccc(NC2CCN(C(=O)c3n[nH]c4ccccc34)CC2)nn1	2.96
O=C(NCCCn1cncn1)NCC(c1ccco1)N1CCCCC1 (stereo not drawn)	0.987
Cc1cnn(CC2CCCCN2C(=O)c2ccc3nnc(C)n3c2)c1 (stereo not drawn)	7.87
NCC(=O)N1CCCC1c1n[nH]cc1-c1ccccc1F (stereo not drawn)	2.37
CCc1nc(CNC(C)c2cccc(N3CCCC3=O)c2)cs1 (stereo not drawn)	7.28
Cc1cnc(N2CCC3(CCC(C(=O)NC(C)C)C3)CC2)nc1 (stereo not drawn)	-0.603
O=C(N[C@@H]1CN(Cc2ccoc2)[C@@H]2CCCO[C@@H]21)C1CC1	0.0515
CO[C@H]1CCN(S(=O)(=O)c2cn(C)cn2)[C@H]1Cc1cnn(C)c1	2.63
O=C1N(CC2CC2)CCC12CCN(Cc1ccoc1)CC2	-0.302
Cc1ccc2c(c1)C1(CCN(C(=O)C3CC3)CC1)CC2N1CCOCC1 (stereo not drawn)	-128
c1ccc(CN2C[C@@H]3COC[C@]3(COCC3CCOCC3)C2)nc1	-0.326
COCC1N(S(=O)(=O)c2cn(C)cn2)C2CCC1(O)CC2 (stereo not drawn)	-2.04
